Test results reported in ChEMBL document CHEMBL4033643, “Synthesis and in vitro antitumour activity of crassalactone D, its stereoisomers and novel cinnamic ester derivatives” (Eur J Med Chem, 2017).
The source made the active and inactive calls. The calls are words filed in the database; no cut-off is given here.

How the values were obtained:
MRC5 = experiment: Cytotoxicity against human MRC5 cells assessed as reduction in cell viability after 72 hrs by MTT assay; assay type: cell-based; details: MRC5, 72 h
HeLa = experiment: Cytotoxicity against human HeLa cells assessed as reduction in cell viability after 72 hrs by MTT assay; assay type: functional, cell-based
MDA-MB-231 = experiment: Cytotoxicity against human MDA-MB-231 cells assessed as reduction in cell viability after 72 hrs by MTT assay; assay type: functional, cell-based; details: MDA-MB-231, 72 h
MCF7 = experiment: Cytotoxicity against human MCF7 cells assessed as reduction in cell viability after 72 hrs by MTT assay; assay type: functional, cell-based; details: MCF7, 72 h
Raji = experiment: Cytotoxicity against human Raji cells assessed as reduction in cell viability after 72 hrs by MTT assay; assay type: functional, cell-based
Jurkat = experiment: Cytotoxicity against human Jurkat cells assessed as reduction in cell viability after 72 hrs by MTT assay; assay type: functional, cell-based
HL-60 = experiment: Cytotoxicity against human HL60 cells assessed as reduction in cell viability after 72 hrs by MTT assay; assay type: functional, cell-based; details: HL-60, 72 h
K562 [1] = experiment: Cytotoxicity against human K562 cells assessed as reduction in cell viability after 72 hrs by MTT assay; assay type: functional, cell-based; details: K562, 72 h
A549 = experiment: Cytotoxicity against human A549 cells assessed as reduction in cell viability after 72 hrs by MTT assay; assay type: functional, cell-based; details: A549, 72 h
K562 [2] = experiment: Cell cycle arrest in human K562 cells assessed as accumulation at sub G1 phase at IC50 after 72 hrs by propidium iodide staining based flow cytometry (reference value: 1.48%); assay type: functional
K562 [3] = experiment: Cell cycle arrest in human K562 cells assessed as accumulation at G0/G1 phase at IC50 after 72 hrs by propidium iodide staining based flow cytometry (reference value: 38.48%); assay type: functional
K562 [4] = experiment: Cell cycle arrest in human K562 cells assessed as accumulation at S phase at IC50 after 72 hrs by propidium iodide staining based flow cytometry (reference value: 41.03%); assay type: functional
K562 [5] = experiment: Cell cycle arrest in human K562 cells assessed as accumulation at G2/M phase at IC50 after 72 hrs by propidium iodide staining based flow cytometry (reference value: 19.01%); assay type: functional
K562 [6] = experiment: Induction of apoptosis in human K562 cells assessed as specific apoptosis by Annexin V-FITC/propidium iodide staining based flow cytometry; assay type: functional; set-up: concentration or dose not given beside the values
K562 [7] = experiment: Induction of apoptosis in human K562 cells assessed as specific necrosis by Annexin V-FITC/propidium iodide staining based flow cytometry; assay type: functional; set-up: concentration or dose not given beside the values
K562 [8] = experiment: Induction of apoptosis in human K562 cells assessed as decrease in Bcl-2 expression level by Western blot analysis; assay type: functional, cell-based
Method in brief: (§1)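 Western blot of treated K562 cells for Bcl-2, Bax, activated caspase 3 and cleaved PARP (85 kDa fragment). Blots developed by ECL, with band expression quantified by densitometry against an untreated control sample.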

K562 [9] = experiment: Induction of apoptosis in human K562 cells assessed as increase in Bax expression level by Western blot analysis; assay type: functional, cell-based; method in brief: as §1
K562 [10] = experiment: Induction of apoptosis in human K562 cells assessed as increase in caspase 3 expression level by Western blot analysis; assay type: functional, cell-based; method in brief: as §1
K562 [11] = experiment: Induction of apoptosis in human K562 cells assessed as increase in cleaved PARP expression level by Western blot analysis; assay type: functional, cell-based; method in brief: as §1
K562 [12] = experiment: Cell cycle arrest in human K562 cells assessed as total cell levels at G0/G1 phase at IC50 after 72 hrs by propidium iodide staining based flow cytometry (reference value: 39.97%); assay type: functional
K562 [13] = experiment: Cell cycle arrest in human K562 cells assessed as total cell levels at S phase at IC50 after 72 hrs by propidium iodide staining based flow cytometry (reference value: 36.49%); assay type: functional
K562 [14] = experiment: Cell cycle arrest in human K562 cells assessed as total cell levels at G2/M phase at IC50 after 72 hrs by propidium iodide staining based flow cytometry (reference value: 14.31%); assay type: functional
K562 [15] = experiment: Cell cycle arrest in human K562 cells assessed as total cell levels at M4 phase at IC50 after 72 hrs by propidium iodide staining based flow cytometry (reference value: 0.50%); assay type: functional
K562 [16] = experiment: Induction of apoptosis in human K562 cells assessed as gated necrotic cells by Annexin V-FITC/propidium iodide staining based flow cytometry (reference value: 0.24%); assay type: functional
K562 [17] = experiment: Induction of apoptosis in human K562 cells assessed as gated late apoptotic cells by Annexin V-FITC/propidium iodide staining based flow cytometry (reference value: 0.88%); assay type: functional
K562 [18] = experiment: Induction of apoptosis in human K562 cells assessed as gated viable cells by Annexin V-FITC/propidium iodide staining based flow cytometry (reference value: 95.78%); assay type: functional
K562 [19] = experiment: Induction of apoptosis in human K562 cells assessed as gated early apoptotic cells by Annexin V-FITC/propidium iodide staining based flow cytometry (reference value: 3.18%); assay type: functional
K562 [20] = experiment: Induction of apoptosis in human K562 cells assessed as total necrotic cells by Annexin V-FITC/propidium iodide staining based flow cytometry (reference value: 0.23%); assay type: functional
K562 [21] = experiment: Induction of apoptosis in human K562 cells assessed as total late apoptotic cells by Annexin V-FITC/propidium iodide staining based flow cytometry (reference value: 0.77%); assay type: functional
K562 [22] = experiment: Induction of apoptosis in human K562 cells assessed as total viable cells by Annexin V-FITC/propidium iodide staining based flow cytometry (reference value: 92.45%); assay type: functional
K562 [23] = experiment: Induction of apoptosis in human K562 cells assessed as total early apoptotic cells by Annexin V-FITC/propidium iodide staining based flow cytometry (reference value: 3.07%); assay type: functional
K562 [24] = experiment: Potency index, ratio of doxorubicin IC50 to compound IC50 for human K562 cells; assay type: functional

Compound | IC50 (MRC5) | IC50 (HeLa) | IC50 (MDA-MB-231) | IC50 (MCF7) | IC50 (Raji) | IC50 (Jurkat) | IC50 (HL-60) | IC50 (K562 [1]) | IC50 (A549) | Activity (K562 [2]) | Activity (K562 [3]) | Activity (K562 [4]) | Activity (K562 [5]) | Activity (K562 [6]) | Activity (K562 [7]) | Activity (K562 [8]) | Activity (K562 [9]) | Activity (K562 [10]) | Activity (K562 [11]) | Activity (K562 [12]) | also measured
COc1ccc(/C=C/C(=O)O[C@H]2C[C@@]3(C=CC(=O)O3)O[C@H]2c2ccccc2)cc1 | > 100000 nM | 9940 nM | 2690 nM | 3250 nM | 3050 nM | 2540 nM | 2250 nM | 1020 nM | 450 nM | 3.23% | 47.26% | 29.4% | 20.11% | 2.36% | 1.6% | Active | inactive | Active | Active | 42.31% | Activity (K562 [13]): 26.32%; Activity (K562 [14]): 18.76%; Activity (K562 [15]): 2.89%; Activity (K562 [16]): 2.44%; Activity (K562 [17]): 0.29%; Activity (K562 [18]): 95.84%; Activity (K562 [19]): 1.42%; Activity (K562 [20]): 2.34%; Activity (K562 [21]): 0.28%; Activity (K562 [22]): 91.77%; Activity (K562 [23]): 1.36%
O=C1C=C[C@@]2(C[C@H](OC(=O)/C=C/c3ccc([N+](=O)[O-])cc3)[C@H](c3ccccc3)O2)O1 | > 100000 nM | 24800 nM | 1250 nM | 4310 nM | 1640 nM | 4030 nM | 4360 nM | 2220 nM | 850 nM | 40.08% | 30.15% | 22.7% | 7.07% | 70.03% | 1.76% | Active | inactive | Active | Active | 24.92% | Activity (K562 [13]): 18.76%; Activity (K562 [14]): 6.42%; Activity (K562 [15]): 33.19%; Activity (K562 [16]): 2.29%; Activity (K562 [17]): 1.62%; Activity (K562 [18]): 26.49%; Activity (K562 [19]): 69.6%; Activity (K562 [20]): 1.03%; Activity (K562 [21]): 0.73%; Activity (K562 [22]): 11.93%; Activity (K562 [23]): 31.35%
O=C1C=C[C@]2(C[C@H](O)[C@@H](c3ccccc3)O2)O1 | > 100000 nM | 340 nM | 1890 nM | 11600 nM | 2340 nM | 210 nM | 1060 nM | 120 nM | 29000 nM | 1.6% | 32.52% | 59.02% | 6.86% | 22.6% | 1.08% | Active | inactive | Active | Active | 25.97% | Ratio IC50 (K562 [24]): 2; Activity (K562 [13]): 47.93%; Activity (K562 [14]): 5.47%; Activity (K562 [15]): 1.26%; Activity (K562 [16]): 5.02%; Activity (K562 [17]): 16.8%; Activity (K562 [18]): 69.31%; Activity (K562 [19]): 8.88%; Activity (K562 [20]): 1.21%; Activity (K562 [21]): 4.05%; Activity (K562 [22]): 16.71%; Activity (K562 [23]): 2.14%
